Env fusion inh: blocks HIV Env-driven cell-cell fusion. HeLa-JRFL Env/CEM21 cell fusion, luciferase. inhibition, % at 12.3 µM. 360,000 compounds, 1.1% hits;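 active = mean replicate inhibition score of at least 50 and every replicate individually at or above 50; inconclusive = only one of the two criteria met; inactive = mean below 50 and not all replicates reaching 50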
Rtt109 HAT inh: C. albicans Rtt109 histone acetyltransferase inhibition | Q5AAJ8 | purified Rtt109/Vps75, ThioGlo CoA-SH fluorescence, 4 h | inhibition, % at 34.9 µM | 330,000 compounds, 0.16% hits;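 active = inhibition of at least 50% in every replicate; inconclusive = best replicate reaches 50% inhibition but some replicates fall short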
Target sequence (Q5AAJ8 whole entry, looked up): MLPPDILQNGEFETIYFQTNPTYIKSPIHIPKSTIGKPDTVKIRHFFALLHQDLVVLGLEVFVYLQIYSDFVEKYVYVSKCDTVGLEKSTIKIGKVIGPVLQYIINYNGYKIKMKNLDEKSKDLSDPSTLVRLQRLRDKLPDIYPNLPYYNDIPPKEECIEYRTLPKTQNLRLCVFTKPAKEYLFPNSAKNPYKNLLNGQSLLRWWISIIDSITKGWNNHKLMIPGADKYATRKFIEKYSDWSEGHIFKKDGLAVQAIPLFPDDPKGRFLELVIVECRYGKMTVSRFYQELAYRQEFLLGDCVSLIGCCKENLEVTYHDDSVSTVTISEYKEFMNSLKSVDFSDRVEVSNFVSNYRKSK
PAX8 reporter: inhibitors of PAX8 transcriptional activity in RMG-I cells; RMG-I TPO-luciferase reporter, SteadyGlo, 24 h; inhibition, % at 12.6 µM; 360,000 compounds, 1.2% hits;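 active = mean replicate inhibition at least 60% with every replicate also reaching 60%; inconclusive = only one of the two criteria is met; inactive = mean below 60% and not all replicates reaching 60%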;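 also: luciferase light reporting Pax8 driven TPO promoter activity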
PfHsp90 set2: growth inhibition of yeast expressing Plasmodium Hsp90; inhibition, % at 9.4 µM; AID 504621; S. cerevisiae expressing PfHsp90, BacTiter-Glo ATP, 48 h; yeast lacking PDR1 and PDR3 efflux regulators; 310,000 compounds, 0.32% hits;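 active = every replicate shows inhibition above about 80%, whatever the replicate mean, limit read from the data; inconclusive = mean inhibition reaches the set limit but some replicate falls short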
N-glyco inh: N-linked glycosylation inhibition. 360,000 compounds, 0.23% hits. AID 588692. D54 ERlucT glycosylation luciferase reporter, 24 h; percent of 100 nM tunicamycin response. reporter increase, % at 12.5 µM;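 active = mean luciferase reporter signal, scaled so untreated is 0 and the glycosylation-blocking control 100, at or above a set limit in every replicate; inconclusive = mean reaches the limit but not every replicate does; inactive = mean below the limit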;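 also: luciferase carries N-glycosylation sites so blocking glycosylation raises the light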
Arr AP2 block: blocks beta-arrestin peptide binding to AP2 adaptin; FITC-arrestin peptide / GST-AP2 beads, flow cytometry; AP2 beta2 appendage carries R879A mutation; inhibition, % at 10 µM; 340,000 compounds, 0.31% hits; AID 504490;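 active = inhibition above a set limit, near 3 SD of compounds lacking own fluorescence, cut at about 54% in these data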
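test system = AP2 appendage R879A on GSH beads | buffer or medium = PBS plus Tween 20 (0.05%) and BSA (0.1%) | incubation = 12 min plus 1 h, RT | detection = bead flow cytometry, FITC channel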
Large screens that a line does not name were inactive; [ ] = another dose, or the depositor's remark. This is a sample that favours compounds with a hit; in the whole collection about 2.3% have one here.

CCOC(=O)/C=C/[C@H]1CC2(CCO1)SCCCS2	Env fusion inh 69
Clc1ccc(-c2nc(-c3ccccn3)no2)cc1Cl	none (no result: Env fusion inh, PAX8 reporter)
CCN(CC)S(=O)(=O)c1ccc(N2CCCC2)c(NC(=O)Cc2c(F)cccc2Cl)c1	Env fusion inh 57
CC(c1nc2ccccc2c(=O)[nH]1)N(C)CCOc1ccc(Cl)cc1 (centres undefined)	Env fusion inh 97.4
Cc1ccc(N2C(=O)CC(N(O)C3CC(=O)N(c4ccc(C)cc4)C3=O)C2=O)cc1 (centres undefined)	none
COc1cccc(-c2cn(CC[C@H]3CC[C@H](NS(=O)(=O)Cc4ccccc4)[C@@H](CO)O3)nn2)c1	none (no result: Rtt109 HAT inh, PfHsp90 set2, N-glyco inh, Arr AP2 block)
COc1ccc(S(=O)(=O)N(C)C[C@H]2Oc3ccc(NC(=O)Nc4ccc5c(c4)OCO5)cc3C(=O)N([C@@H](C)CO)C[C@H]2C)cc1	none (no result: Rtt109 HAT inh, PAX8 reporter, PfHsp90 set2, N-glyco inh, Arr AP2 block)
COc1cc(C(=O)NC2CCN(C)CC2)ccc1Nc1ncc2c(n1)N(C1CCCC1)CCC(=O)N2C(C)C	Rtt109 HAT inh inconclusive, N-glyco inh 59 (no result: Env fusion inh, PAX8 reporter)
C[C@H]1CN([C@@H](C)CO)C(=O)c2ccccc2-c2ccccc2CO[C@H]1CN(C)C(=O)Nc1ccccc1C(F)(F)F	none (no result: Rtt109 HAT inh, PfHsp90 set2, N-glyco inh, Arr AP2 block)
CC(C)Cc1ccc(C(C)C(N)=NCCc2ccccc2)cc1 (centres undefined)	Env fusion inh 76
Cc1ccc(C)c(N(C(=O)c2nsc(Cl)c2Cl)C(C(=O)NC2CCCC2)c2ccc(O)cc2)c1 (centres undefined)	Env fusion inh 88.5, Rtt109 HAT inh inconclusive (no result: PAX8 reporter)
Cc1ccc(-c2nnnn2-c2ccc(C)cc2)cc1	none
CCn1c(-c2ccccc2)c(C(=O)CCl)c2ccccc21	none
CSc1cccc(NC(=O)c2cnn3ccccc23)c1	none
Cn1c(-c2ccccc2)c(C(=O)CCl)c2ccccc21	Env fusion inh 64.4
CCc1ccc(NC(=O)Cn2c3[n+](c4c(F)c(F)ccc42)CCCCC3)cc1	PAX8 reporter 76
Cc1ccccc1NC(=O)CN1C(=O)C2C3CC(C(Br)C3Br)C2C1=O (centres undefined)	PAX8 reporter 63
CNC[C@@H]1OCCCC[C@H](C)Oc2ccc(NC(=O)Nc3ccc4c(c3)OCO4)cc2C(=O)N([C@H](C)CO)C[C@H]1C	none (no result: Rtt109 HAT inh, PfHsp90 set2, N-glyco inh, Arr AP2 block)
O=S(=O)(c1ccccc1)N1C[C@@H]2N[C@H](C1)C2c1ccc(-c2ccccc2)cc1 (some centres undefined)	none (no result: Env fusion inh, Rtt109 HAT inh, PfHsp90 set2, N-glyco inh, Arr AP2 block)
CN1c2ccc(-c3cccc(F)c3)cc2[C@@H]2[C@@H](CCN2C(=O)Cc2ccccc2)[C@@H]1CO	PAX8 reporter 75.1 (no result: Env fusion inh, Rtt109 HAT inh, PfHsp90 set2, N-glyco inh, Arr AP2 block)
CCOC(=O)c1cc2sccc2n1CC(=O)O	none (no result: Env fusion inh, PAX8 reporter)
CN1CCc2c(sc(NC(=O)c3ccc([N+](=O)[O-])o3)c2C(N)=O)C1	Env fusion inh 72, PAX8 reporter 95
C[C@@H]1CN([C@H](C)CO)S(=O)(=O)c2ccc(-c3cccnc3)cc2O[C@@H]1CN(C)C(=O)c1cccc(F)c1	none (no result: Rtt109 HAT inh, PAX8 reporter, PfHsp90 set2, N-glyco inh, Arr AP2 block)
COc1ccc(C2=Nn3c(nnc3-c3ccco3)SC2)cc1	N-glyco inh 25 (no result: PAX8 reporter, PfHsp90 set2)
CCCOc1ccccc1NC(=O)c1c(-c2ccccc2)noc1C	Env fusion inh 65
COc1ccc(-c2nn(-c3ccccc3)cc2/C=N/N2C(=O)CSC2=S)cc1	Env fusion inh 67 (no result: PAX8 reporter, PfHsp90 set2)
CCN(C(=O)C1CCN(c2nc(-c3ccc(OC)cc3)no2)CC1)c1ccc(OC)cc1	Env fusion inh 60
COc1cc(/C=C/C(=O)c2ccc(NS(=O)(=O)c3ccc(C)cc3)cc2)ccc1OC(F)F	none
COCCN(C(=O)COC(=O)c1ccc(C=O)cc1)c1c(N)n(Cc2ccccc2)c(=O)[nH]c1=O	Env fusion inh 58
